Legend:
[1] = molecular target: T1, 5-hydroxytryptamine receptor 4 (Homo sapiens, UniProt Q13639); test: Binding affinity was determined against cloned 5-hydroxytryptamine 4E receptor isoform expressed in C6 glial cells incubated with 0.2 nM [3H]GR-113808; assay type: cell-based
[2] = molecular target: T1, 5-hydroxytryptamine receptor 4; test: Concentration required to produce half-maximal response against 5-hydroxytryptamine receptor on the L-type calcium current (I Ca) in isolated human atrial myocytes; assay type: cell-based, Cardiac atrium
Summary of the method: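 Whole-cell patch clamp on enzymatically dissociated human atrial myocytes, room temperature (19–25 °C); Cs-based internal, pCa 8.5; I_Ca at 0 mV every 8 s, peak minus current at end of 400-ms pulse.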

[3] = molecular target: T1, 5-hydroxytryptamine receptor 4; test: ,Antagonism of stimulation of 5-hydroxytryptamine receptor on the L-type calcium current (I Ca) in isolated human atrial myocytes; assay type: functional, cell-based, Cardiac atrium
[4] = molecular target: T1, 5-hydroxytryptamine receptor 4; test: Binding affinity was determined against cloned 5-hydroxytryptamine 4A receptor isoform expressed in COS-7 cells; assay type: cell-based
[5] = molecular target: T1, 5-hydroxytryptamine receptor 4; test: Binding affinity was determined against cloned 5-hydroxytryptamine 4C receptor isoform expressed in COS-7 cells; assay type: cell-based
[6] = molecular target: T1, 5-hydroxytryptamine receptor 4; test: Binding affinity was determined against cloned 5-hydroxytryptamine 4D receptor isoform expressed in COS-7 cells; assay type: cell-based
[7] = molecular target: T1, 5-hydroxytryptamine receptor 4; test: Binding affinity was determined against cloned 5-hydroxytryptamine 4B receptor isoform expressed in COS-7 cells; assay type: cell-based

T1 sequence (Q13639 whole entry, canonical isoform): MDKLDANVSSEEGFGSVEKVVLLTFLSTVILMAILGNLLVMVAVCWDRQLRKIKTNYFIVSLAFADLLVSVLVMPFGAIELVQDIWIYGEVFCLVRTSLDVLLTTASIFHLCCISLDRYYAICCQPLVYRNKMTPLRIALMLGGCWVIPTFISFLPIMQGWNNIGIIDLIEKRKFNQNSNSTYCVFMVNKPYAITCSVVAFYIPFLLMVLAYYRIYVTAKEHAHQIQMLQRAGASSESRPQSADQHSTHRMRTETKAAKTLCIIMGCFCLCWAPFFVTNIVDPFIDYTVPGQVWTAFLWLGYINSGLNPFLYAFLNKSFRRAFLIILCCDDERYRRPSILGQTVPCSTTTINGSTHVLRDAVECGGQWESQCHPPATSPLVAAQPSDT

SMILES | Ki [1] [µM] | further results
COc1cc(N)c(Cl)cc1C(=O)OCCN1CCN(c2ccccc2OC)CC1 | 0.064 | –
COc1cc(N)c(Cl)cc1C(=O)OCCN1CCN(c2cnccn2)CC1 | 0.0014 | –
COc1cc(N)c(Cl)cc1C(=O)OCCN1CCN(c2ncccn2)CC1 | 0.001 | EC50 [2]: 0.0045 µM; Kd [3]: 0.0007 µM; Ki [4]: 0.0035 µM; Ki [5]: 0.00247 µM; Ki [6]: 0.00703 µM; Ki [7]: 0.0081 µM
CCOC(=O)N1CCN(CCOC(=O)c2cc(Cl)c(N)cc2OC)CC1 | 0.023 | –
COc1cc(N)c(Cl)cc1C(=O)OCCN1CCN(c2cccc3ccccc23)CC1 | > 1 | –
COc1cc(N)c(Cl)cc1C(=O)OCCN1CCNCC1 | > 1 | –
COc1cc(N)c(Cl)cc1C(=O)OCCN1CCN(c2cnc(Cl)nc2)CC1 | 0.0098 | –
COc1cc(N)c(Cl)cc1C(=O)OCCN1CCN(c2ccncn2)CC1 | 0.0092 | –
COc1cc(N)c(Cl)cc1C(=O)OCCN1CCN(C(=O)OC(C)(C)C)CC1 | > 1 | –
COc1cc(N)c(Cl)cc1C(=O)OCCN1CCN(c2cccc(Cl)c2)CC1 | 0.162 | –
COc1cc(N)c(Cl)cc1C(=O)OCCCN1CCN(c2ccccc2)CC1 | 0.0115 | –
COc1cc(N)c(Cl)cc1C(=O)OCCN1CCN(c2ccc(Cl)nn2)CC1 | 0.002 | –
COc1cc(N)c(Cl)cc1C(=O)OCCN1CCN(c2cccnn2)CC1 | 0.0014 | –
COc1cc(N)c(Cl)cc1C(=O)OCCN1CCN(c2ccccn2)CC1 | 0.0015 | –
COc1cc(N)c(Cl)cc1C(=O)OCCN1CCN(C)CC1 | > 1 | –
Cn1cc(C(=O)OCC2CCN(CCNS(C)(=O)=O)CC2)c2ccccc21 | 0.0001 | –
COc1cc(N)c(Cl)cc1C(=O)OCCN1CCN(Cc2ccccc2)CC1 | 0.24 | –

Second part, led by results:

Ki [1] [µM] | SMILES | further results
0.0035 | COc1cc(N)c(Cl)cc1C(=O)OCCN1CCN(c2ccncc2)CC1 | –
0.0143 | COc1cc(N)c(Cl)cc1C(=O)OCCN1CCN(c2ccccc2)CC1 | Ki [4]: 0.023 µM; Ki [5]: 0.0125 µM; Ki [6]: 0.032 µM; Ki [7]: 0.055 µM
0.715 | COc1cc(N)c(Cl)cc1C(=O)OCCN1CCN(c2ccc(Cl)cc2)CC1 | –
0.296 | COc1cc(N)c(Cl)cc1C(=O)OCCN1CCN(c2ccccc2Cl)CC1 | –
0.199 | COc1cc(N)c(Cl)cc1C(=O)OCCN1CCN(c2cccc(C(F)(F)F)c2)CC1 | –
0.0231 | COc1cc(N)c(Cl)cc1C(=O)OCCN1CCN(c2ccc(F)cc2)CC1 | –
0.003 | COc1cccc(N2CCN(CCOC(=O)c3cc(Cl)c(N)cc3OC)CC2)c1 | –
0.0177 | COc1ccc(N2CCN(CCOC(=O)c3cc(Cl)c(N)cc3OC)CC2)cc1 | –
0.0168 | COc1cc(N)c(Cl)cc1C(=O)OCCN1CCN(c2ccccc2F)CC1 | –

— ChEMBL document CHEMBL1133682, “New arylpiperazine derivatives as antagonists of the human cloned 5-HT(4) receptor isoforms” (J Med Chem, 2000)
